# Measurements reported in ChEMBL document CHEMBL5325481, “Examination of the Impact of Triazole Position within Linkers on Solubility and Lipophilicity of a CDK9 Degrader Series” (ACS Med Chem Lett, 2023).
# Legend:
# [1] = Kinetic solubility of the compound at pH 7.4 incubated for 1.5 hrs under shaking condition by UV plate reader analysis; assay type: physicochemical; conditions: buffer, read-out: Kinetic_solubility
# [2] = Lipophilicity, logK of compound at pH 7.7 in presence of 80% acetonitrile by HPLC analysis; assay type: physicochemical; conditions: buffer
# [3] = target: T1, Protein cereblon/Cyclin-dependent kinase 9 (Homo sapiens, UniProt P50750+Q96SW2); assay: PROTAC activity at CRBN/CDK9 in human MOLM-13 cells assessed as induction of CDK9 degradation incubated for 6 hrs by Western blot analysis
# Target sequence in this assay (P50750 whole entry): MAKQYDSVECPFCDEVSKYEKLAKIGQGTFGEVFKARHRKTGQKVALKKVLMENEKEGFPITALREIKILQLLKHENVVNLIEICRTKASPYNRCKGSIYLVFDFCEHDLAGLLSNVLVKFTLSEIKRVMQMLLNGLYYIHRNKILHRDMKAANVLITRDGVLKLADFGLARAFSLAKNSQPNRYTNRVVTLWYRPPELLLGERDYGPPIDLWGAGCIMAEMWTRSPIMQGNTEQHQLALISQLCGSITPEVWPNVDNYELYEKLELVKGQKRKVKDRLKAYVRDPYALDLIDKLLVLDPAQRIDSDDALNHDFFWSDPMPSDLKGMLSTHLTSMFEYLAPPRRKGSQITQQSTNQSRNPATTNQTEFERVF
# Target sequence in this assay (Q96SW2 whole entry): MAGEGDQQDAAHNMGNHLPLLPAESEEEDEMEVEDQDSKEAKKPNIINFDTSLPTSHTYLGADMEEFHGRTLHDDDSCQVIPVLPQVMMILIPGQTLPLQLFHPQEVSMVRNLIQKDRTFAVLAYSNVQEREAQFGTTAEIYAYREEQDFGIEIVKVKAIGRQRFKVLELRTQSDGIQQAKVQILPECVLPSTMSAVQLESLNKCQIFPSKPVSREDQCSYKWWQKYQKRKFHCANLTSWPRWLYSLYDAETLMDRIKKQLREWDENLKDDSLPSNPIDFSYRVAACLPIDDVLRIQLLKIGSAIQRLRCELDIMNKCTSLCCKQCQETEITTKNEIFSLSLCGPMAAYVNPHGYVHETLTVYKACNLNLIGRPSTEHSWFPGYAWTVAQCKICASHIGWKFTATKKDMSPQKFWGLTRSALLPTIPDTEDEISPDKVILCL
# [4] = target: T1, Protein cereblon/Cyclin-dependent kinase 9; assay: PROTAC activity at CRBN/CDK9 in human MOLM-13 cells assessed as induction of CDK9 degradation by measuring maximal efficacy at 0.01 to 5 uM incubated for 6 hrs by Western blot analysis relative to control; conditions: dose 0.01-5 µM
# Target sequence in this assay (P50750 whole entry, looked up): as the sequence (P50750 whole entry) above
# Target sequence in this assay (Q96SW2 whole entry, looked up): as the sequence (Q96SW2 whole entry) above
# MV4-11 [5] = assay: Antiproliferative activity against human MV4-11 cells assessed as inhibition of cell growth measured after 48 hrs by MTS assay; assay type: functional, cell-based; conditions: MV4-11, 48 h
# MV4-11 [6] = assay: Antiproliferative activity against human MV4-11 cells assessed as inhibition of cell growth measured after 48 hrs in presence of fetal bovine serum by MTS assay; assay type: functional
# Method in brief: (§1)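 MV4-11 AML cells exposed to compound, with growth medium supplemented with either human serum or fetal bovine serum. Cytotoxicity IC50 was determined in each serum condition. The serum shift is the change in activity between human serum and fetal bovine serum.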
# MV4-11 [7] = assay: Antiproliferative activity against human MV4-11 cells assessed as inhibition of cell growth measured after 48 hrs in presence of human serum by MTS assay; assay type: functional; method in brief: as §1
# [8] = Aqueous solubility of the compound; assay type: physicochemical
# MV4-11 [9] = assay: Antiproliferative activity against human MV4-11 cells assessed as fold decrease in cell growth measured after 48 hrs in presence of human serum by MTS assay; assay type: functional; method in brief: as §1
structure (smiles),measurement,setting,value
O=C1CCC(N2C(=O)c3cccc(OCCCCCCCn4cc(CCCCCCCN5CCC(NC(=O)c6n[nH]cc6NC(=O)c6c(Cl)cccc6Cl)CC5)nn4)c3C2=O)C(=O)N1 (configuration not stated),solubility kinetic at 1.5 h,[1],4.7 µM
same,log K,[2],0.176
same,DC50,[3],60 nM
same,Emax,[4],78%
same,IC50,MV4-11 [5]; read-out: IC50,60 nM
same,IC50,MV4-11 [5]; read-out: pIC50 (converted),63.1 nM
O=C1CCC(N2C(=O)c3cccc(OCCCCCCCn4cc(CCCCCN5CCC(NC(=O)c6n[nH]cc6NC(=O)c6c(Cl)cccc6Cl)CC5)nn4)c3C2=O)C(=O)N1 (configuration not stated),solubility kinetic at 1.5 h,[1],5.46 µM
same,log K,[2],0.14
same,DC50,[3],100 nM
same,Emax,[4],70.1%
same,IC50,MV4-11 [5]; read-out: IC50,50 nM
same,IC50,MV4-11 [5]; read-out: pIC50 (converted),50.1 nM
O=C1CCC(N2C(=O)c3cccc(OCCCCn4cc(CCCCN5CCC(NC(=O)c6n[nH]cc6NC(=O)c6c(Cl)cccc6Cl)CC5)nn4)c3C2=O)C(=O)N1 (configuration not stated),solubility kinetic at 1.5 h,[1],40.9 µM
same,log K,[2],0.084
same,DC50,[3],70 nM
same,EC,MV4-11 [6],190.1 nM
same,Emax,[4],79.1%
same,EC,MV4-11 [7],69.3 nM
same,solubility,[8],≥ 40 µM
same,IC50,MV4-11 [5]; read-out: IC50,190 nM
same,IC50,MV4-11 [5]; read-out: pIC50 (converted),200 nM
same,fold change (FC),MV4-11 [9],3
O=C1CCC(N2C(=O)c3cccc(OCCCCn4cc(CCCCCN5CCC(NC(=O)c6n[nH]cc6NC(=O)c6c(Cl)cccc6Cl)CC5)nn4)c3C2=O)C(=O)N1 (configuration not stated),solubility kinetic at 1.5 h,[1],31.3 µM
same,log K,[2],0.106
same,DC50,[3],400 nM
same,Emax,[4],58.6%
same,IC50,MV4-11 [5]; read-out: IC50,190 nM
same,IC50,MV4-11 [5]; read-out: pIC50 (converted),200 nM
O=C1CCC(N2C(=O)c3cccc(OCCCCCn4cc(CCCCN5CCC(NC(=O)c6n[nH]cc6NC(=O)c6c(Cl)cccc6Cl)CC5)nn4)c3C2=O)C(=O)N1 (configuration not stated),solubility kinetic at 1.5 h,[1],12.4 µM
same,log K,[2],0.1
same,DC50,[3],130 nM
same,Emax,[4],67.5%
same,IC50,MV4-11 [5]; read-out: IC50,240 nM
same,IC50,MV4-11 [5]; read-out: pIC50 (converted),251 nM
O=C1CCC(N2C(=O)c3cccc(OCCCCn4cc(CCCCCCN5CCC(NC(=O)c6n[nH]cc6NC(=O)c6c(Cl)cccc6Cl)CC5)nn4)c3C2=O)C(=O)N1 (configuration not stated),solubility kinetic at 1.5 h,[1],12.9 µM
same,log K,[2],0.116
same,DC50,[3],100 nM
same,Emax,[4],75.3%
same,solubility,[8],12.9 µM
same,IC50,MV4-11 [5]; read-out: IC50,70 nM
same,IC50,MV4-11 [5]; read-out: pIC50 (converted),79.4 nM
O=C(NC1CCNCC1)c1n[nH]cc1NC(=O)c1c(Cl)cccc1Cl [AT-7519],solubility kinetic at 1.5 h,[1],512 µM
same,log K,[2],0.134
same,IC50,MV4-11 [5]; read-out: IC50,120 nM
same,IC50,MV4-11 [5]; read-out: pIC50 (converted),126 nM
O=C1CCC(N2C(=O)c3cccc(OCCCCn4cc(CCCCCCCCCCN5CCC(NC(=O)c6n[nH]cc6NC(=O)c6c(Cl)cccc6Cl)CC5)nn4)c3C2=O)C(=O)N1 (configuration not stated),solubility kinetic at 1.5 h,[1],3.42 µM
same,log K,[2],0.197
same,DC50,[3],40 nM
same,EC,MV4-11 [6],8.8 nM
same,Emax,[4],88.6%
same,EC,MV4-11 [7],28.6 nM
same,IC50,MV4-11 [5]; read-out: IC50,10 nM
same,IC50,MV4-11 [5]; read-out: pIC50 (converted),7.94 nM
same,fold change (FC),MV4-11 [9],3
O=C1CCC(N2C(=O)c3cccc(OCCCCCCCCn4cc(CCCCCCN5CCC(NC(=O)c6n[nH]cc6NC(=O)c6c(Cl)cccc6Cl)CC5)nn4)c3C2=O)C(=O)N1 (configuration not stated),solubility kinetic at 1.5 h,[1],2.38 µM
same,log K,[2],0.184
same,DC50,[3],70 nM
same,Emax,[4],86.2%
same,IC50,MV4-11 [5]; read-out: IC50,70 nM
same,IC50,MV4-11 [5]; read-out: pIC50 (converted),79.4 nM
O=C1CCC(N2C(=O)c3cccc(OCCCCCn4cc(CCCCCN5CCC(NC(=O)c6n[nH]cc6NC(=O)c6c(Cl)cccc6Cl)CC5)nn4)c3C2=O)C(=O)N1 (configuration not stated),solubility kinetic at 1.5 h,[1],13.2 µM
same,log K,[2],0.112
same,DC50,[3],950 nM
same,Emax,[4],68.5%
same,solubility,[8],13.2 µM
same,IC50,MV4-11 [5]; read-out: IC50,130 nM
same,IC50,MV4-11 [5]; read-out: pIC50 (converted),126 nM
O=C1CCC(N2C(=O)c3cccc(OCCCCCCCCn4cc(CCN5CCC(NC(=O)c6n[nH]cc6NC(=O)c6c(Cl)cccc6Cl)CC5)nn4)c3C2=O)C(=O)N1 (configuration not stated),solubility kinetic at 1.5 h,[1],5.65 µM
same,log K,[2],0.146
same,DC50,[3],60 nM
same,EC,MV4-11 [6],46.9 nM
same,Emax,[4],88.3%
same,EC,MV4-11 [7],881.9 nM
same,solubility,[8],5.65 µM
same,IC50,MV4-11 [5]; read-out: IC50,50 nM
same,IC50,MV4-11 [5]; read-out: pIC50 (converted),50.1 nM
same,fold change (FC),MV4-11 [9],20
